Laboratory results published in ChEMBL document CHEMBL1275442, “Pharmacokinetics and tissue distribution of anidulafungin in rats” (Antimicrob Agents Chemother, 2008).

Experiments:
Lung [1] = experiment: AUC (0 to infinity) in F344 rat lung assessed as total compound-derived radioactivity per gram of tissue at 5 mg/kg, iv administered as single bolus dose […]; format: ADME, organism-based; parameters: dose 5 mg/kg, route intravenous, time infinity; details: in vivo
How it was run: (§1)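 Same F344 study: single 5 mg/kg IV [¹⁴C]anidulafungin given over about 5 min. Total drug-derived radioactivity (parent plus metabolites) counted by liquid scintillation, in […]. Noncompartmental analysis of the composite mean profile.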

Muscle tissue [2] = experiment: Cmax in F344 rat muscle assessed as total compound-derived radioactivity per gram of tissue at 5 mg/kg, iv administered as single bolus dose […]; format: ADME, organism-based; parameters: dose 5 mg/kg, route intravenous; details: in vivo; how it was run: as §1
Blood [3] = experiment: Drug level in Long Evans rat blood assessed as radioactivity per gram of tissue at 5 mg/kg, iv administered as single bolus dose measured 12 hrs postdose by autoradiography; format: ADME, organism-based; parameters: dose 5 mg/kg, route intravenous; details: in vivo
How it was run: (§2)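 Male pigmented Long Evans (HsdBlu:LE) rats, 7.5 weeks old, 202 to 217 g, single iv [¹⁴C]anidulafungin; one rat per sampling time. Euthanized by isoflurane and cardiac-puncture exsanguination. Sagittal whole-body sections quantified by phosphorimaging autoradiography, single samples corrected for section thickness across multiple sections per tissue. Concentrations (μg eq/g drug-derived radioactivity) interpolated from least-squares standard curves per scan.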

[4] = Tmax in F344 rat skin at 5 mg/kg, iv administered as single bolus dose by HPLC method; format: ADME, organism-based, Zone of skin; parameters: dose 5 mg/kg, route intravenous
How it was run: (§3)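 F344 males, 10 to 11 weeks old and 223.6 to 243.8 g, got a single 5 mg/kg iv dose of [14C]anidulafungin over about 5 min. Plasma and tissues were collected predose and at 0.083 to 72 h, n = 3 per time point. Parent drug was quantified by HPLC-UV, with LLOQ/ULOQ of 20/5,120 ng/ml in plasma and 220/56,320 ng/g in tissue. Noncompartmental parameters came from a composite mean concentration-time profile.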

Lung [5] = experiment: Drug level in Long Evans rat lung assessed as radioactivity per gram of tissue at 5 mg/kg, iv administered as single bolus dose measured 72 hrs postdose by autoradiography; format: ADME, organism-based; parameters: dose 5 mg/kg, route intravenous; details: in vivo; how it was run: as §2
Zone of skin [6] = experiment: AUC (0 to 24 hrs) in F344 rat skin assessed as total compound-derived radioactivity per gram of tissue at 5 mg/kg, iv administered as single bolus dose […]; format: ADME, organism-based; parameters: time < 24 hr, dose 5 mg/kg, route intravenous; details: in vivo; how it was run: as §1
Liver [7] = experiment: Drug level in Long Evans rat liver assessed as high disposition of radioactivity per gram of tissue at 5 mg/kg, iv administered as single bolus dose measured 12 hrs postdose by autoradiography; format: ADME, organism-based; parameters: dose 5 mg/kg, route intravenous; details: in vivo; how it was run: as §2
[8] = Cmax in F344 rat spleen at 5 mg/kg, iv administered as single bolus dose after 30 min by HPLC method; format: ADME, organism-based; parameters: dose 5 mg/kg, route intravenous
How it was run: (§4)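 Male F344 rats, 10–11 weeks, 223.6–243.8 g, given one IV dose of [¹⁴C]anidulafungin, 5 mg/kg, over about 5 min. Tissues and blood sampled at 0.083–72 h (n = 3 rats per time). Parent drug measured by HPLC; LLOQ/ULOQ were 20/5,120 ng/ml for plasma and 220/56,320 ng/g for tissue. Noncompartmental parameters taken from the composite mean profile.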

Liver [9] = experiment: Drug level in Long Evans rat liver assessed as high disposition of radioactivity per gram of tissue at 5 mg/kg, iv administered as single bolus dose measured 168 hrs postdose by autoradiography; format: ADME, organism-based; parameters: dose 5 mg/kg, route intravenous; details: in vivo; how it was run: as §2
Plasma = experiment: AUC (0 to infinity) in F344 rat plasma assessed as total compound-derived radioactivity per gram of tissue at 5 mg/kg, iv administered as single bolus dose […]; format: ADME, organism-based; parameters: time infinity, dose 5 mg/kg, route intravenous; details: in vivo; how it was run: as §1
[10] = Drug level in Long Evans rat eye assessed as radioactivity per gram of tissue at 5 mg/kg, iv administered as single bolus dose measured 6 hrs postdose by autoradiography; format: ADME, organism-based; parameters: dose 5 mg/kg, route intravenous; details: in vivo; how it was run: as §2
Spleen [11] = experiment: Half life in F344 rat spleen assessed as total compound-derived radioactivity at 5 mg/kg, iv administered as single bolus dose […]; format: ADME, organism-based; parameters: dose 5 mg/kg, route intravenous; details: in vivo
How it was run: (§5)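 Male F344 rats, 10 to 11 weeks old and 223.6 to 243.8 g, got one iv dose of [14C]anidulafungin at 5 mg/kg over about 5 min. Blood, CSF, kidney, liver, lung, quadriceps, spleen and skin were sampled predose and at 0.083 to 72 h, 3 rats per time. Total radioactivity (parent plus metabolites) was measured by liquid scintillation counting. Parameters were noncompartmental, from a composite mean profile.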

Cerebrospinal fluid [12] = experiment: Drug level in Long Evans rat cerebrospinal fluid assessed as radioactivity per gram of tissue at 5 mg/kg, iv administered as single bolus dose measured 12 hrs postdose by autoradiography; format: ADME, organism-based; parameters: dose 5 mg/kg, route intravenous; details: in vivo; how it was run: as §2
Cerebrum = experiment: Drug level in Long Evans rat cerebrum assessed as radioactivity per gram of tissue at 5 mg/kg, iv administered as single bolus dose measured 24 hrs postdose by autoradiography; format: ADME, organism-based; parameters: dose 5 mg/kg, route intravenous; details: in vivo; how it was run: as §2
Spleen [13] = experiment: AUC (0 to 24 hrs) in F344 rat spleen at 5 mg/kg, iv administered as single bolus dose; format: ADME, organism-based; parameters: time < 24 hr, dose 5 mg/kg, route intravenous; details: in vivo; how it was run: as §4
Kidney = experiment: Half life in F344 rat kidney assessed as total compound-derived radioactivity at 5 mg/kg, iv administered as single bolus dose […]; format: ADME, organism-based; parameters: dose 5 mg/kg, route intravenous; details: in vivo; how it was run: as §5
[14] = Tmax in F344 rat kidney at 5 mg/kg, iv administered as single bolus dose by HPLC method; format: ADME, organism-based; parameters: dose 5 mg/kg, route intravenous; how it was run: as §3
Cerebrospinal fluid [15] = experiment: Half life in F344 rat cerebrospinal fluid assessed as total compound-derived radioactivity at 5 mg/kg, iv administered as single bolus dose […]; format: ADME, organism-based; parameters: dose 5 mg/kg, route intravenous; details: in vivo; how it was run: as §5
Blood [16] = experiment: Drug level in Long Evans rat blood assessed as radioactivity per gram of tissue at 5 mg/kg, iv administered as single bolus dose measured 0.5 hrs postdose by autoradiography; format: ADME, organism-based; parameters: dose 5 mg/kg, route intravenous; details: in vivo
How it was run: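 Male pigmented Long Evans rats, 7.5 weeks, 202–217 g, given one IV dose of [¹⁴C]anidulafungin, 5 mg/kg. Euthanised under isoflurane with cardiac exsanguination, one rat per time. Sagittal whole-body sections quantified by phosphorimaging, corrected for section thickness. Concentrations in μg eq/g interpolated from least-squares standard curves.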

Zone of skin [17] = experiment: AUC (0 to 24 hrs) in F344 rat skin at 5 mg/kg, iv administered as single bolus dose; format: ADME, organism-based; parameters: time < 24 hr, dose 5 mg/kg, route intravenous; details: in vivo; how it was run: as §4
Liver [18] = experiment: Tmax in F344 rat liver assessed as total compound-derived radioactivity at 5 mg/kg, iv administered as single bolus dose […]; format: ADME, organism-based; parameters: dose 5 mg/kg, route intravenous; details: in vivo; how it was run: as §5
[19] = Drug level in Long Evans rat eye assessed as radioactivity per gram of tissue at 5 mg/kg, iv administered as single bolus dose measured 24 hrs postdose by autoradiography; format: ADME, organism-based; parameters: dose 5 mg/kg, route intravenous; details: in vivo; how it was run: as §2
[20] = Tmax in F344 rat lung at 5 mg/kg, iv administered as single bolus dose by HPLC method; format: ADME, organism-based; parameters: dose 5 mg/kg, route intravenous; how it was run: as §3
Muscle tissue [21] = experiment: Tmax in F344 rat muscle assessed as total compound-derived radioactivity at 5 mg/kg, iv administered as single bolus dose […]; format: ADME, organism-based; parameters: dose 5 mg/kg, route intravenous; details: in vivo; how it was run: as §5
Blood [22] = experiment: Drug level in Long Evans rat blood assessed as radioactivity per gram of tissue at 5 mg/kg, iv administered as single bolus dose measured 24 hrs postdose by autoradiography; format: ADME, organism-based; parameters: dose 5 mg/kg, route intravenous; details: in vivo; how it was run: as §2
Muscle tissue [23] = experiment: Drug level in Long Evans rat muscle assessed as radioactivity per gram of tissue at 5 mg/kg, iv administered as single bolus dose measured 72 hrs postdose by autoradiography; format: ADME, organism-based; parameters: dose 5 mg/kg, route intravenous; details: in vivo
How it was run: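 Male pigmented Long Evans (HsdBlu:LE) rats, 7.5 weeks old and 202 to 217 g, got a single iv dose of [14C]anidulafungin at 5 mg/kg. One rat per time point (0.5, 6, 12, 24, 72, 168 h) was euthanised by isoflurane and cardiac-puncture exsanguination. Sagittal whole-body sections were quantified by phosphorimaging. Samples were thickness-corrected, and concentrations (μg eq/g) were interpolated from least-squares standard curves.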

## CCCCCOc1ccc(-c2ccc(-c3ccc([14C](=O)N[C@H]4C[C@@H](O)[C@@H](O)NC(=O)[C@@H]5[C@@H](O)[C@@H](C)CN5C(=O)[C@H]([C@@H](C)O)NC(=O)[C@H]([C@H](O)[C@@H](O)c5ccc(O)cc5)NC(=O)[C@@H]5C[C@@H](O)CN5C(=O)[C@H]([C@@H](C)O)NC4=O)cc3)cc2)cc1 [14C-ANIDULAFUNGIN]
Lung [1]
  AUC: 1341.95 ugequiv.hr/g
Muscle tissue [2]
  Cmax: 4.16 ugequiv/g
Blood [3]
  Drug uptake: 2.55 ugequiv
[4]
  Tmax: 30 min
Lung [5]
  Drug uptake: 4.24 ugequiv
Zone of skin [6]
  AUC: 190.73 ugequiv.hr/g
Liver [7]
  Drug uptake: 25.01 ugequiv
[8]
  Cmax: 24200 ng/g
Liver [9]
  Drug uptake: 4.27 ugequiv
Plasma
  AUC: 177.87 ugequiv.hr/g
[10]
  Drug uptake: 1.74 ugequiv
Spleen [11]
  t1/2: 40.3 h
Cerebrospinal fluid [12]
  Drug uptake: 3.82 ugequiv
Cerebrum
  Drug uptake: 0.26 ugequiv
Spleen [13]
  AUC: 490.36 µg·h/g
Kidney
  t1/2: 48.5 h
[14]
  Tmax: 30 min
Cerebrospinal fluid [15]
  t1/2: 53.8 h
Blood [16]
  Drug uptake: 6.85 ugequiv
Zone of skin [17]
  AUC: 102.72 µg·h/g
Liver [18]
  Tmax: 480 min
[19]
  Drug uptake: 2.07 ugequiv
[20]
  Tmax: 4.98 min
Muscle tissue [21]
  Tmax: 30 min
Blood [22]
  Drug uptake: 2.27 ugequiv
Muscle tissue [23]
  Drug uptake: 0.43 ugequiv
